Test results reported in PMC4945769 (British Journal of Pharmacology, 2016).

Key:
[1] = PK studies in the rat; type: in vivo; details: Sprague Dawley, plasma, intravenous, 1 mg·kg^−1
In short: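 Male Sprague Dawley rats were given test compound at 1 mg·kg−1 IV or 3 mg·kg−1 orally; dose was set by syringe weight difference. Serial tail-vein blood was taken from 2 to 1440 min and centrifuged at 4°C. Plasma was stored at −20°C and then quantified by LC–MS/MS against calibration curves in control rat plasma. Parameters were derived by non-compartmental analysis.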

[2] = Plasma protein binding by equilibrium dialysis, rat plasma; type: in vitro ADME; details: 10 μM, 18 h at 37°C, mean, n of at least 3
In short: (§1)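 Test compound at 10 μM final was added to plasma and dialysed against buffer across a 5 kD membrane in a rotating unit for 18 h at 37°C. Buffer and plasma-side aliquots were quenched in methanol and measured by LC–MS/MS. Free fraction is the mean of at least three studies.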

[3] = biological target: DPP1 (Homo sapiens, UniProt P53634); experiment: DPP1 activity cell assay; type: cell-based; details: read-out: DPP1 IC50, corrected for PPB; in vitro potency corrected for rat PPB
[4] = system: neutrophil elastase (NE); experiment: Onset studies: NE activity in rat blood and bone marrow lysates; type: in vivo; details: onset 1 (14 day study), bone marrow
In short: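 Rats were dosed orally twice daily with test compound, 3.6 mg·kg−1 and then 10.7 mg·kg−1 8 h later, against citrate buffer pH 3.0 vehicle. Onset 1 ran 5, 8, 10, 12 or 14 days. Femurs were taken under isoflurane 2 h after the last dose. Marrow leukocytes were lysed on ice at 10^8 cells mL−1. Lysates received Methoxysuccinyl-Ala-Ala-Pro-Val-AMC and were read by fluorescence (ex 350–380, em 450–460 nm) for up to 60 min. Initial rate came from the linear range.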

[5] = system: proteinase 3 (PR3); experiment: Onset studies: PR3 activity in rat blood and bone marrow lysates; type: in vivo; details: onset 1 (14 day study), bone marrow
In short: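 Male Sprague Dawley rats received test compound orally twice daily, 3.6 and 10.7 mg·kg−1 8 h apart, for up to 14 days. Vehicle was citrate buffer pH 3.0. Blood and femoral marrow lysates (10^8 cells mL−1, Triton X-100) were incubated 15 min, then given the 5-FAM/QXL520 quenched peptide substrate. Fluorescence (ex 320–490, em 405–520 nm) was followed up to 60 min. Initial rate came from the linear portion.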

[6] = system: cathepsin G (CatG); experiment: Onset studies: CatG activity in rat blood and bone marrow lysates; type: in vivo; details: two onset studies, small assay window
In short: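 Male Sprague Dawley rats (200–400 g) were dosed orally twice daily, 3.6 mg·kg−1 in the morning and 10.7 mg·kg−1 8 h later, for 5–14 days (onset 1) or 1–8 days (onset 2). Vehicle was 0.1 M citrate buffer, pH 3.0. Blood and femoral marrow cells were lysed at 10^8 cells mL−1 in Triton X-100 buffer. Lysates were incubated 15 min, then given N-succinyl-Ala-Ala-Pro-Phe-pNA and read by absorbance at 405 nm for 90–120 min. Initial rate was taken from the linear range.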

[7] = system: NSP activity; experiment: Pharmacokinetic/pharmacodynamic modelling of NSP activity in rat; type: in vivo
In short: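 Rat NSP activity time courses were fitted with an indirect response model: production rate kin scaled by uninhibited DPP1 fraction 1 − C/(IC50 + C), loss rate kout, baseline taken as 100%. IC50 was the in vitro cell potency corrected for plasma protein binding. Exposure was simulated with a one-compartment PK model. kout was fitted to blood data from the onset study and bone marrow data from the recovery study.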

[8] = Prediction of human PK for AZ2; details: predicted
[9] = Plasma protein binding by equilibrium dialysis, human plasma; type: in vitro ADME; details: 10 μM, 18 h at 37°C, mean, n of at least 3
In short: as §1

Row | clearance [1] | PPB (%free) [2] | IC50 [3] | CL [8] | PPB (%free) [9] | SMILES | days of treatment to reach maximum reduction in NE activity [4] | days of treatment to reach maximum reduction in PR3 activity [5] | effect on CatG activity [6] | maximum reduction in protease activity in blood ([7]; onset studies) | maximum reduction in protease activity in bone marrow ([7]; recovery study)
1 | 6.67 mL/min | 4.1 %free | 140 nM |  |  | N#Cc1ccc(-c2ccc(C[C@@H](C#N)NC(=O)[C@@H]3CCCCN3)cc2)cc1 [AZ1, (S)‐N‐((S)‐1‐cyano‐2‐(4′‐cyanobiphenyl‐4‐yl)ethyl)piperidine‐2‐carboxamide] | 8 days | 8 days | lack of effect | about 75% | 
2 | 1.67 mL/min | 11 %free |  | 3.4 L/h | 9.1 %free | N#Cc1ccc(-c2ccc(C[C@@H](C#N)NC(=O)C3(N)CCOCC3)cc2)cc1 [AZ2, (S)‐4‐amino‐N‐(1‐cyano‐2‐(4′‐cyanobiphenyl‐4‐yl)ethyl)tetrahydro‐2H‐pyran‐4‐carboxamide] |  |  |  |  | 90%
